From ChEMBL document CHEMBL1914423, “New imidazo[2,1-b]thiazole derivatives: synthesis, in vitro anticancer evaluation, and in silico studies” (Eur J Med Chem, 2011)

These compounds were tested on CCRF-CEM (assay: Anticancer activity against human CCRF-CEM cells assessed as cell growth at 10^-5 M after 48 hrs by SRB assay). Conditions: read-out: Activity.
Format: functional
In short: (§1)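 NCI-60 single-dose screen at one concentration. Cells grown in RPMI 1640 with 5% FBS and 2 mM L-glutamine, plated at 5000–40,000 cells/well, and pre-incubated 24 h at 37 °C in 5% CO2 before DMSO-dissolved drug was added. Cells fixed with TCA, SRB-stained, absorbance read at 515 nm. Percent growth calculated against time-zero and untreated control plates.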

| Structure (SMILES) | growth at 10 µM [%] |
| --- | --- |
| COc1cccc(-c2nc3sccn3c2-c2ccnc(NCCNC(=O)c3cccc(C(F)(F)F)c3)n2)c1 | 39.3 |

Each compound was assayed on RPMI-8226 (assay: Anticancer activity against human RPMI8226 cells assessed as cell growth at 10^-5 M after 48 hrs by SRB assay). Conditions: RPMI-8226, 48 h, read-out: Activity.
Format: functional

| Structure (SMILES) | growth at 10 µM [%] |
| --- | --- |
| COc1cccc(-c2nc3sccn3c2-c2ccnc(NCCNC(=O)c3cccc(C(F)(F)F)c3)n2)c1 | 25.8 |

These compounds were tested on EKVX (assay: Anticancer activity against human EKVX cells assessed as cell growth at 10^-5 M after 48 hrs by SRB assay). Conditions: read-out: Activity.
Format: functional
In short: as §1

| Structure (SMILES) | growth at 10 µM [%] |
| --- | --- |
| COc1cccc(-c2nc3sccn3c2-c2ccnc(NCCNC(=O)c3cccc(C(F)(F)F)c3)n2)c1 | 76.2 |

What follows are compounds tested on HOP-62 (assay: Anticancer activity against human HOP62 cells assessed as cell growth at 10^-5 M after 48 hrs by SRB assay). Conditions: HOP-62, 48 h, read-out: Activity.
Format: functional
In short: as §1

| Structure (SMILES) | growth at 10 µM [%] |
| --- | --- |
| COc1cccc(-c2nc3sccn3c2-c2ccnc(NCCNC(=O)c3cccc(C(F)(F)F)c3)n2)c1 | 99.5 |

The compounds below were run on HOP-92 (assay: Anticancer activity against human HOP92 cells assessed as cell growth at 10^-5 M after 48 hrs by SRB assay). Conditions: HOP-92, 48 h, read-out: Activity.
Format: functional
In short: as §1

| Structure (SMILES) | growth at 10 µM [%] |
| --- | --- |
| COc1cccc(-c2nc3sccn3c2-c2ccnc(NCCNC(=O)c3cccc(C(F)(F)F)c3)n2)c1 | 106 |

The compounds below were run on NCI-H226 (assay: Anticancer activity against human NCI-H226 cells assessed as cell growth at 10^-5 M after 48 hrs by SRB assay). Conditions: NCI-H226, 48 h, read-out: Activity.
Format: functional

| Structure (SMILES) | growth at 10 µM [%] |
| --- | --- |
| COc1cccc(-c2nc3sccn3c2-c2ccnc(NCCNC(=O)c3cccc(C(F)(F)F)c3)n2)c1 | 87.5 |

What follows are compounds tested on NCI-H23 (assay: Anticancer activity against human NCI-H23 cells assessed as cell growth at 10^-5 M after 48 hrs by SRB assay). Conditions: NCI-H23, 48 h, read-out: Activity.
Format: functional

| Structure (SMILES) | growth at 10 µM [%] |
| --- | --- |
| COc1cccc(-c2nc3sccn3c2-c2ccnc(NCCNC(=O)c3cccc(C(F)(F)F)c3)n2)c1 | 70.7 |

The compounds below were run on NCI-H322M (assay: Anticancer activity against human NCI-H322M cells assessed as cell growth at 10^-5 M after 48 hrs by SRB assay). Conditions: read-out: Activity.
Format: functional

| Structure (SMILES) | growth at 10 µM [%] |
| --- | --- |
| COc1cccc(-c2nc3sccn3c2-c2ccnc(NCCNC(=O)c3cccc(C(F)(F)F)c3)n2)c1 | 102 |

What follows are compounds tested on NCI-H522 (assay: Anticancer activity against human NCI-H522 cells assessed as cell growth at 10^-5 M after 48 hrs by SRB assay). Conditions: NCI-H522, 48 h, read-out: Activity.
Format: functional

| Structure (SMILES) | growth at 10 µM [%] |
| --- | --- |
| COc1cccc(-c2nc3sccn3c2-c2ccnc(NCCNC(=O)c3cccc(C(F)(F)F)c3)n2)c1 | 48.8 |

These compounds were tested on HCT-116 (assay: Anticancer activity against human HCT116 cells assessed as cell growth at 10^-5 M after 48 hrs by SRB assay). Conditions: HCT-116, 48 h, read-out: Activity.
Format: functional
In short: as §1

| Structure (SMILES) | growth at 10 µM [%] |
| --- | --- |
| COc1cccc(-c2nc3sccn3c2-c2ccnc(NCCNC(=O)c3cccc(C(F)(F)F)c3)n2)c1 | 56.9 |

What follows are compounds tested on HCT-15 (assay: Anticancer activity against human HCT15 cells assessed as cell growth at 10^-5 M after 48 hrs by SRB assay). Conditions: HCT-15, 48 h, read-out: Activity.
Format: functional
In short: as §1

| Structure (SMILES) | growth at 10 µM [%] |
| --- | --- |
| COc1cccc(-c2nc3sccn3c2-c2ccnc(NCCNC(=O)c3cccc(C(F)(F)F)c3)n2)c1 | 55.8 |

Each compound was assayed on HT-29 (assay: Anticancer activity against human HT-29 cells assessed as cell growth at 10^-5 M after 48 hrs by SRB assay). Conditions: HT-29, 48 h, read-out: Activity.
Format: functional
In short: as §1

| Structure (SMILES) | growth at 10 µM [%] |
| --- | --- |
| COc1cccc(-c2nc3sccn3c2-c2ccnc(NCCNC(=O)c3cccc(C(F)(F)F)c3)n2)c1 | 49.8 |

What follows are compounds tested on KM12 (assay: Anticancer activity against human KM12 cells assessed as cell growth at 10^-5 M after 48 hrs by SRB assay). Conditions: KM12, 48 h, read-out: Activity.
Format: functional
In short: as §1

| Structure (SMILES) | growth at 10 µM [%] |
| --- | --- |
| COc1cccc(-c2nc3sccn3c2-c2ccnc(NCCNC(=O)c3cccc(C(F)(F)F)c3)n2)c1 | 58.6 |

These compounds were tested on SF-268 (assay: Anticancer activity against human SF268 cells assessed as cell growth at 10^-5 M after 48 hrs by SRB assay). Conditions: SF-268, 48 h, read-out: Activity.
Format: functional

| Structure (SMILES) | growth at 10 µM [%] |
| --- | --- |
| COc1cccc(-c2nc3sccn3c2-c2ccnc(NCCNC(=O)c3cccc(C(F)(F)F)c3)n2)c1 | 71 |

The compounds below were run on SF-539 (assay: Anticancer activity against human SF539 cells assessed as cell growth at 10^-5 M after 48 hrs by SRB assay). Conditions: SF-539, 48 h, read-out: Activity.
Format: functional

| Structure (SMILES) | growth at 10 µM [%] |
| --- | --- |
| COc1cccc(-c2nc3sccn3c2-c2ccnc(NCCNC(=O)c3cccc(C(F)(F)F)c3)n2)c1 | 88.3 |

These compounds were tested on SNB-75 (assay: Anticancer activity against human SNB75 cells assessed as cell growth at 10^-5 M after 48 hrs by SRB assay). Conditions: SNB-75, 48 h, read-out: Activity.
Format: functional
In short: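 NCI-60 single-dose screen: cells in RPMI 1640 with 5% FBS and 2 mM L-glutamine, plated at 5000–40,000 cells/well by doubling time, and preincubated 24 h at 37 °C. Compound given at one concentration from DMSO stock. Cells TCA-fixed and SRB-stained, absorbance at 515 nm. Percent growth relative to time-zero and untreated controls; inhibition % = 100 − growth %.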

| Structure (SMILES) | growth at 10 µM [%] |
| --- | --- |
| COc1cccc(-c2nc3sccn3c2-c2ccnc(NCCNC(=O)c3cccc(C(F)(F)F)c3)n2)c1 | 85.3 |
